Experiments:
[1] = biological target: Thymidine phosphorylase (Escherichia coli K-12) (UniProt P07650); assay: Inhibition of Escherichia coli thymidine phosphorylase at 1 mM incubated for 20 mins at room temperature followed by 5 mins incubation at 90 degC by HPLC analysis
Procedure, shortened: (§1)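 Enzyme from E. coli, combined with thymidine and orthophosphate in Tris buffer. Phosphonic acid added at 1 mM or 100 μM. Incubated 20 min at room temperature, then 5 min at 90 °C. Thymidine separated from thymine by HPLC and percent inhibition calculated.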

[2] = biological target: Thymidine phosphorylase (Escherichia coli K-12) (UniProt P07650); assay: Inhibition of Escherichia coli thymidine phosphorylase at 100 uM incubated for 20 mins at room temperature followed by 5 mins incubation at 90 degC by HPLC analysis; procedure, shortened: as §1
Thymidine phosphorylase = Thymidine phosphorylase (Escherichia coli K-12, UniProt P07650); assay: Competitive inhibition of Escherichia coli thymidine phosphorylase incubated for 20 mins at room temperature followed by 5 mins incubation at 90 degC by Lineweaver-Burk plot analysis
Thymidine phosphorylase, sequence (P07650 whole entry): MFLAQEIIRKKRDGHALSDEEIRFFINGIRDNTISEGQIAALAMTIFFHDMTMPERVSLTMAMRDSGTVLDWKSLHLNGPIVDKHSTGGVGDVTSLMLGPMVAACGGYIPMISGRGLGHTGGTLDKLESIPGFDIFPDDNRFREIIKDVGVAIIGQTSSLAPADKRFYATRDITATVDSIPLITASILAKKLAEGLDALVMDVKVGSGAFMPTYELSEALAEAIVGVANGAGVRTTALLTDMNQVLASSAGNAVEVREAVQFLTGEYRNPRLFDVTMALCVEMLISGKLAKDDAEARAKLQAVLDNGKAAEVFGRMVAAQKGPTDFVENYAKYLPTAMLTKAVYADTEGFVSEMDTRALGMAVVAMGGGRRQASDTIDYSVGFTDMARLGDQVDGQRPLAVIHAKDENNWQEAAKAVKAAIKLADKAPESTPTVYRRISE

[3] = Inhibition of thymidine phosphorylase

Thymidine phosphorylase (Escherichia coli K-12), sequence (P07650 whole entry, looked up): as the sequence (P07650 whole entry) above

inhibition [1] [%] | inhibition [2] [%] | Ki (Thymidine phosphorylase) [µM] | Ki [3] [µM] | Structure (SMILES)
90 | 68 | 58 | – | Cc1cn(Cc2cn(CCCCC(F)(F)P(=O)(O)O)nn2)c(=O)[nH]c1=O
85 | 55 | – | – | Cc1cn(CCCCCCCCC(F)(F)P(=O)(O)O)c(=O)[nH]c1=O
68 | 15 | – | – | Cc1cn(CCCCC(F)(F)P(=O)(O)O)c(=O)[nH]c1=O
23 | 0 | – | – | Cc1cn(CCCCP(=O)(O)O)c(=O)[nH]c1=O
79 | 36 | – | – | Cc1cn(Cc2cn(CCCC(F)(F)P(=O)(O)O)nn2)c(=O)[nH]c1=O
44 | 15 | – | – | O=c1ccn(CCCCC(F)(F)P(=O)(O)O)c(=O)[nH]1
90 | 43 | – | – | Cc1cn(CCCSCCCCC(F)(F)P(=O)(O)O)c(=O)[nH]c1=O
88 | 56 | – | – | Cc1cn(CCCCCCCCCCCC(F)(F)P(=O)(O)O)c(=O)[nH]c1=O
95 | 52 | – | – | Cc1cn(CC(I)CC(F)(F)P(=O)(O)O)c(=O)[nH]c1=O (centres undefined)
86 | 55 | – | – | Cc1cn(CCCCCCCCCC(F)(F)P(=O)(O)O)c(=O)[nH]c1=O
78 | 40 | – | – | Cc1cn(CCCCSCCCCC(F)(F)P(=O)(O)O)c(=O)[nH]c1=O
– | 15 | – | – | Cc1cn(CCCCCCCCP(=O)(O)O)c(=O)[nH]c1=O
61 | 20 | – | – | O=c1[nH]c(=O)n(CCCCC(F)(F)P(=O)(O)O)cc1Br
86 | 38 | – | – | Cc1cn(CCCCCCSCCCCC(F)(F)P(=O)(O)O)c(=O)[nH]c1=O
51 | 4 | – | – | Cc1cn(CCCC(F)(F)P(=O)(O)O)c(=O)[nH]c1=O
36 | 0 | – | – | Cc1cn(CCSCCCCC(F)(F)P(=O)(O)O)c(=O)[nH]c1=O
29 | 9 | – | – | Cc1cn(Cc2cn(CC(F)(F)P(=O)(O)O)nn2)c(=O)[nH]c1=O

More lines, now with the values behind:

Structure (SMILES) | inhibition [1] [%] | inhibition [2] [%] | Ki (Thymidine phosphorylase) [µM] | Ki [3] [µM]
Cc1cn(C[C@@H](CF)OCP(=O)(O)O)c(=O)[nH]c1=O | – | – | – | 2
Nc1c(Br)c(=O)[nH]c(=O)n1CCCCCCCCP(=O)(O)O | – | 64 | 142 | 142
O=P(O)(O)C(F)(F)CCCCn1cc(Cn2cnc3c(O)ncnc32)nn1 | 76 | 35 | – | –
Nc1nc(O)c2ncn(CCCC(F)(F)P(=O)(O)O)c2n1 | 25 | 4 | – | –
O=P(O)(O)C(F)(F)CCCCn1cnc2c(O)ncnc21 | 25 | 9 | – | –
Nc1nc(O)c2ncn(Cc3cn(CCCCC(F)(F)P(=O)(O)O)nn3)c2n1 | 76 | 35 | – | –
O=c1ccn(Cc2cn(CCCCC(F)(F)P(=O)(O)O)nn2)c(=O)[nH]1 | 79 | 22 | – | –
Cc1cn(C[C@@H](CO)OCP(=O)(O)O)c(=O)[nH]c1=O | – | – | – | 2
O=P(O)(O)CCCCCCCCn1ccc2c(O)nc(O)nc21 | – | – | 54 | 54
N=C1CCCN1Cc1[nH]c(=O)[nH]c(=O)c1Cl [TIPIRACIL] | – | – | – | 0.035
Nc1nc(O)c2ncn(CCCCC(F)(F)P(=O)(O)O)c2n1 | 74 | 34 | – | –
Nc1[nH]c(=O)[nH]c(=O)c1Br | 100 | 71 | – | –
O=P(O)(O)C(F)(F)CCCn1cc(Cn2cnc3c(O)ncnc32)nn1 | 69 | 29 | – | –
Cc1cn(C[C@@H](C)OCP(=O)(O)O)c(=O)[nH]c1=O | – | – | – | 2

From ChEMBL document CHEMBL2029293, “Fluorophosphonylated nucleoside derivatives as new series of thymidine phosphorylase multisubstrate inhibitors” (J Med Chem, 2012)
